Experimental data published in ChEMBL document CHEMBL1140710, “Structure-activity relationships of cyclic lactam analogues of alpha-melanocyte-stimulating hormone (alpha-MSH) targeting the human melanocortin-3 receptor” (J Med Chem, 2008).

Key:
Melanocortin receptor 4 [1] = biological target: T1, Melanocortin receptor 4 (Homo sapiens, UniProt P32245); assay: Agonist activity at human MC4 receptor expressed in HEK293 cells assessed as intracellular cAMP accumulation; type: functional, cell-based
T1 sequence (P32245 whole entry): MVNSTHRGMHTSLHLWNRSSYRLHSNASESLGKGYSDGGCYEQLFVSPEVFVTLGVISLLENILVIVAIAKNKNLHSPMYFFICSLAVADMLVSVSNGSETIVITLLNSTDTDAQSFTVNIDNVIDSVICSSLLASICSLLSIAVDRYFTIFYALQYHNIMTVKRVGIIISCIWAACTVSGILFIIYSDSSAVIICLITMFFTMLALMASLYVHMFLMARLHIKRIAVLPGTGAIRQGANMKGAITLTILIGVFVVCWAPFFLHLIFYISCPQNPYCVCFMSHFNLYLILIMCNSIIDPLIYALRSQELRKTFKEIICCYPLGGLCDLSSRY
Method in brief: (§1)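 HEK293 cells stably transfected with the receptor, seeded 48 h ahead at 50000 cells/well. Preincubated 1 min at 37 °C in Earle's balanced salt solution with 0.5 mM IBMX, then exposed to peptide for 3 min at 37 °C. cAMP measured by [3H]cAMP/PKA competition against a standard curve.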

Melanocortin receptor 3 [2] = biological target: T2, Melanocortin receptor 3 (Homo sapiens, UniProt P41968); assay: Agonist activity at human MC3 receptor expressed in HEK293 cells assessed as intracellular cAMP accumulation; type: functional, cell-based
T2 sequence (P41968 whole entry): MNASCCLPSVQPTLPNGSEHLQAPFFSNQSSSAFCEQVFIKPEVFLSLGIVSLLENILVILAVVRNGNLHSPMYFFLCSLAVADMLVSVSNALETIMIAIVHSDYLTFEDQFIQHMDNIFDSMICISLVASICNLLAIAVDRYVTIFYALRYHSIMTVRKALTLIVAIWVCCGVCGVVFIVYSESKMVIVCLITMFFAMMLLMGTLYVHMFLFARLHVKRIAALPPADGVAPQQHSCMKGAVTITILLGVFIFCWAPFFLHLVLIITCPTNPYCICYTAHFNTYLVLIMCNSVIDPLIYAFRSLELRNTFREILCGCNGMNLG
Method in brief: (§2)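 Stably transfected HEK293 cells seeded 48 h before assay at 50000 cells/well. Cells preincubated 1 min at 37 °C in Earle's balanced salt solution with 0.5 mM IBMX, then exposed to varying peptide concentrations for 3 min at 37 °C. Cells boiled 7 min, cAMP quantified by [3H]cAMP/PKA competition against a standard curve.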

Melanocortin receptor 4 [3] = biological target: T1, Melanocortin receptor 4; assay: biochemical; type: cell-based, HEK293
Melanocortin receptor 3 [4] = biological target: T2, Melanocortin receptor 3; assay: biochemical; type: cell-based, HEK293
Melanocortin receptor 5 [5] = biological target: T3, Melanocortin receptor 5 (Homo sapiens, UniProt P33032); assay: Displacement of [125I][Nle4,D-Phe7]alpha-MSH from human MC5 receptor expressed in HEK293 cells; type: cell-based
T3 sequence (P33032 whole entry): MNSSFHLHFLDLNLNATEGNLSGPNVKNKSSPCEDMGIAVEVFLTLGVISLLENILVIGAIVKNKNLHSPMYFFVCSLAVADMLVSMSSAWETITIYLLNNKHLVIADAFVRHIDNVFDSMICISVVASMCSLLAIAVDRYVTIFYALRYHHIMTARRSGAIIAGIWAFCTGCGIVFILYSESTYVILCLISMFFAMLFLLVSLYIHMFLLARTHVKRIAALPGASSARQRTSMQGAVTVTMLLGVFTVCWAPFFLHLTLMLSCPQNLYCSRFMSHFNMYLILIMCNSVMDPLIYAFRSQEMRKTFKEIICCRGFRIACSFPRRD
Method in brief: (§3)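 Whole stably transfected HEK293 cells seeded 48 h before assay at 50000 cells/well. Binding buffer: MEM, 25 mM HEPES pH 7.4, 0.2% BSA, 1 mM 1,10-phenanthroline, leupeptin, bacitracin. Cells washed, lysed with NaOH/Triton X-100, gamma-counted. IC50 is mean of two triplicate experiments.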

[6] = biological target: T4, Melanocyte-stimulating hormone receptor (Homo sapiens, UniProt Q01726); assay: Displacement of [125I][Nle4,D-Phe7]alpha-MSH from human MC1 receptor expressed in HEK293 cells; type: cell-based; method in brief: as §3
Target sequence in this assay (Q01726 whole entry): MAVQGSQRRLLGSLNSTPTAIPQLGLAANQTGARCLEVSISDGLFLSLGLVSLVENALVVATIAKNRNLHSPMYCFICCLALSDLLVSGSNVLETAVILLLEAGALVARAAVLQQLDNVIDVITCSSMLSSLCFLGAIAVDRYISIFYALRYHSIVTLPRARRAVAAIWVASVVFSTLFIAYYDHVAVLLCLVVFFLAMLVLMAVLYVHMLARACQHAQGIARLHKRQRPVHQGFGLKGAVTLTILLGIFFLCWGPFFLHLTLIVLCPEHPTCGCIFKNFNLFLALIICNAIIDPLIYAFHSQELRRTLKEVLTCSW

Melanocortin receptor 5 [7] = biological target: T3, Melanocortin receptor 5; assay: Agonist activity at human MC5 receptor expressed in HEK293 cells assessed as intracellular cAMP accumulation; type: functional, cell-based; method in brief: as §1
Melanocortin receptor 3 [8] = biological target: T2, Melanocortin receptor 3; assay: Antagonist activity at human MC3 receptor expressed in HEK293 cells assessed as inhibition of MT2 induced intracellular cAMP accumulation; type: functional, cell-based; conditions: for Kb: read-out: pA2 (converted)
Melanocortin receptor 4 [9] = biological target: T1, Melanocortin receptor 4; assay: Agonist activity at human MC4 receptor expressed in HEK293 cells assessed as intracellular cAMP accumulation at 10 uM; type: functional, cell-based
Method in brief: (§4)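 Stably transfected HEK293 cells seeded 48 h before assay at 50000 cells/well. Cells preincubated 1 min at 37 °C in Earle's balanced salt solution with 0.5 mM IBMX, then exposed to 10 μM peptide for 3 min at 37 °C. Cells boiled 7 min, cAMP measured by [3H]cAMP/PKA competition with a standard curve. Result expressed as percent of cAMP produced by 10 μM MT-II.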

Melanocortin receptor 3 [10] = biological target: T2, Melanocortin receptor 3; assay: Agonist activity at human MC3 receptor expressed in HEK293 cells assessed as intracellular cAMP accumulation at 10 uM relative to MT2; type: functional, cell-based; method in brief: as §4
[11] = biological target: T4, Melanocyte-stimulating hormone receptor; assay: Agonist activity at human MC1 receptor expressed in HEK293 cells assessed as intracellular cAMP accumulation at 10 uM relative to MT2; type: functional, cell-based; method in brief: as §4
Target sequence in this assay (Q01726 whole entry, looked up): as the sequence (Q01726 whole entry) above

Melanocortin receptor 5 [12] = biological target: T3, Melanocortin receptor 5; assay: Agonist activity at human MC5 receptor expressed in HEK293 cells assessed as intracellular cAMP accumulation at 10 uM; type: functional, cell-based; method in brief: as §4
Melanocortin receptor 4 [13] = biological target: T1, Melanocortin receptor 4; assay: Agonist activity at human MC4 receptor expressed in HEK293 cells assessed as intracellular cAMP accumulation at 10 uM relative to MT2; type: functional, cell-based; method in brief: as §4
Melanocortin receptor 5 [14] = biological target: T3, Melanocortin receptor 5; assay: Agonist activity at human MC5 receptor expressed in HEK293 cells assessed as intracellular cAMP accumulation at 10 uM relative to MT2; type: functional, cell-based; method in brief: as §4
[15] = biological target: T4, Melanocyte-stimulating hormone receptor; assay: Agonist activity at human MC1 receptor expressed in HEK293 cells assessed as intracellular cAMP accumulation; type: functional, cell-based; method in brief: as §2
Target sequence in this assay (Q01726 whole entry): as above

Melanocortin receptor 3 [16] = biological target: T2, Melanocortin receptor 3; assay: Agonist activity at human MC3 receptor expressed in HEK293 cells assessed as intracellular cAMP accumulation at 10 uM; type: functional, cell-based; method in brief: as §4
[17] = biological target: T4, Melanocyte-stimulating hormone receptor; assay: Agonist activity at human MC1 receptor expressed in HEK293 cells assessed as intracellular cAMP accumulation at 10 uM; type: functional, cell-based; method in brief: as §4
Target sequence in this assay (Q01726 whole entry, looked up): as the sequence (Q01726 whole entry) above

Melanocortin receptor 5 [18] = biological target: T3, Melanocortin receptor 5; assay: Antagonist activity at human MC5 receptor expressed in HEK293 cells assessed as inhibition of MT2 induced intracellular cAMP accumulation; type: functional, cell-based; conditions: read-out: pA2 (converted)

| EC50 (Melanocortin receptor 3 [2]) [nM] | IC50 (Melanocortin receptor 4 [3]) [nM] | IC50 (Melanocortin receptor 3 [4]) [nM] | IC50 (Melanocortin receptor 5 [5]) [nM] | IC50 [6] [nM] | Activity (Melanocortin receptor 4 [9]) [%] | Activity (Melanocortin receptor 3 [10]) [%] | Activity [11] [%] | Activity (Melanocortin receptor 5 [12]) [%] | Activity (Melanocortin receptor 4 [13]) [%] | Activity (Melanocortin receptor 5 [14]) [%] | EC50 [15] [nM] | Activity (Melanocortin receptor 3 [16]) [%] | Activity [17] [%] | SMILES | EC50 (Melanocortin receptor 4 [1]) [nM] | EC50 (Melanocortin receptor 5 [7]) [nM] | pA2 (Melanocortin receptor 3 [8]; hek293) | Ki (Melanocortin receptor 3 [4]; hek293) [nM] | Kb (Melanocortin receptor 5 [18]) [nM] | Kb (Melanocortin receptor 3 [8]) [nM] |
| --- | --- | --- | --- | --- | --- | --- | --- | --- | --- | --- | --- | --- | --- | --- | --- | --- | --- | --- | --- | --- |
| – | – | – | – | – | – | – | – | – | – | – | – | – | – | NC(=O)[C@@H]1CCCCNC(=O)CC[C@H](N)C(=O)N[C@@H](Cc2cnc[nH]2)C(=O)N[C@H](Cc2ccc3ccccc3c2)C(=O)N[C@@H](CCCN=C(N)N)C(=O)N[C@@H](Cc2c[nH]c3ccccc23)C(=O)N1 | – | – | 10.6 | 5.9 | – | – |
| – | 430 | 32 | 210 | 410 | 0 | 0 | 80 | 0 | 0 | 0 | > 5000 | 0 | – | N=C(N)NCCC[C@@H]1NC(=O)[C@@H](Cc2ccc3ccccc3c2)NC(=O)[C@@H]2CCCN2C(=O)c2ccccc2C(=O)NCCCC[C@@H](C(N)=O)NC(=O)[C@H](Cc2c[nH]c3ccccc23)NC1=O | – | – | – | – | – | – |
| – | – | – | – | – | 0 | 0 | 55 | 0 | 0 | 0 | – | 0 | – | N=C(N)NCCC[C@@H]1NC(=O)[C@@H](Cc2ccc3ccccc3c2)NC(=O)c2nccnc2C(=O)NCCCC[C@@H](C(N)=O)NC(=O)[C@H](Cc2c[nH]c3ccccc23)NC1=O | – | – | – | – | – | – |
| – | 520 | 20 | 120 | > 10000 | 0 | 0 | 0 | 0 | 0 | 0 | – | 0 | 0 | N=C(N)NCCC[C@@H]1NC(=O)[C@@H](Cc2ccc3ccccc3c2)NC(=O)[C@@H]2CCCN2C(=O)/C=C\C(=O)NCCCC[C@@H](C(N)=O)NC(=O)[C@H](Cc2c[nH]c3ccccc23)NC1=O | – | – | – | – | – | – |
| – | > 1000 | 23 | 230 | 707 | – | – | – | – | – | – | > 3000 | – | – | NC(=O)[C@@H]1CCCCNC(=O)c2nccnc2C(=O)N[C@H](Cc2ccc3ccccc3c2)C(=O)N[C@@H](CCCN=C(N)N)C(=O)N[C@@H](Cc2c[nH]c3ccccc23)C(=O)N1 | – | – | – | – | – | – |
| 27 | > 10000 | 1100 | > 10000 | 412 | 0 | 70 | 60 | 0 | 0 | 0 | > 10000 | – | – | N=C(N)NCCC[C@@H]1NC(=O)[C@@H](Cc2ccccc2)NC(=O)c2nccnc2C(=O)NCCCC[C@@H](C(N)=O)NC(=O)[C@H](Cc2c[nH]c3ccccc23)NC1=O | – | – | – | – | – | – |
| – | > 10000 | > 10000 | > 10000 | > 10000 | 0 | 0 | 15 | 0 | 0 | 0 | > 1000 | 0 | – | N=C(N)NCCC[C@@H]1NC(=O)[C@@H](Cc2ccccc2)NC(=O)c2cccc(n2)C(=O)NCCCC[C@@H](C(N)=O)NC(=O)[C@H](Cc2c[nH]c3ccccc23)NC1=O | – | – | – | – | – | – |
| 95 | 777 | > 1000 | > 1000 | > 10000 | 0 | 100 | 0 | 0 | 0 | 0 | – | – | 0 | N=C(N)NCCC[C@@H]1NC(=O)[C@@H](Cc2ccccc2)NC(=O)[C@@H]2CCCN2C(=O)c2ccccc2C(=O)NCCCC[C@@H](C(N)=O)NC(=O)[C@H](Cc2c[nH]c3ccccc23)NC1=O | – | – | – | – | – | – |
| – | – | – | – | – | 0 | 0 | 0 | 0 | 0 | 0 | – | 0 | 0 | N=C(N)NCCC[C@@H]1NC(=O)[C@@H](Cc2ccc3ccccc3c2)NC(=O)c2cccc(n2)C(=O)NCCCC[C@@H](C(N)=O)NC(=O)[C@H](Cc2c[nH]c3ccccc23)NC1=O | – | – | – | – | – | – |
| 100 | 160 | > 1000 | 790 | > 10000 | 0 | 80 | 0 | 0 | 0 | 0 | – | – | 0 | N=C(N)NCCC[C@@H]1NC(=O)[C@@H](Cc2ccccc2)NC(=O)[C@@H]2CCCN2C(=O)/C=C\C(=O)NCCCC[C@@H](C(N)=O)NC(=O)[C@H](Cc2c[nH]c3ccccc23)NC1=O | – | – | – | – | – | – |
| – | > 1000 | > 1000 | > 10000 | > 10000 | – | – | – | – | – | – | – | – | – | NC(=O)[C@@H]1CCCCNC(=O)c2cccc(n2)C(=O)N[C@H](Cc2ccc3ccccc3c2)C(=O)N[C@@H](CCCN=C(N)N)C(=O)N[C@@H](Cc2c[nH]c3ccccc23)C(=O)N1 | – | – | – | – | – | – |

| SMILES | EC50 (Melanocortin receptor 3 [2]) [nM] | IC50 (Melanocortin receptor 4 [3]) [nM] | IC50 (Melanocortin receptor 3 [4]) [nM] | IC50 (Melanocortin receptor 5 [5]) [nM] | IC50 [6] [nM] | Activity (Melanocortin receptor 4 [9]) [%] | Activity (Melanocortin receptor 3 [10]) [%] | Activity [11] [%] | Activity (Melanocortin receptor 5 [12]) [%] | Activity (Melanocortin receptor 4 [13]) [%] | Activity (Melanocortin receptor 5 [14]) [%] | EC50 [15] [nM] | Activity (Melanocortin receptor 3 [16]) [%] | Activity [17] [%] | EC50 (Melanocortin receptor 4 [1]) [nM] | EC50 (Melanocortin receptor 5 [7]) [nM] | pA2 (Melanocortin receptor 3 [8]; hek293) | Ki (Melanocortin receptor 3 [4]; hek293) [nM] | Kb (Melanocortin receptor 5 [18]) [nM] | Kb (Melanocortin receptor 3 [8]) [nM] |
| --- | --- | --- | --- | --- | --- | --- | --- | --- | --- | --- | --- | --- | --- | --- | --- | --- | --- | --- | --- | --- |
| NC(=O)[C@@H]1CCCCNC(=O)CCCC(=O)N2CCC[C@H]2C(=O)N[C@H](Cc2ccccc2)C(=O)N[C@@H](CCCN=C(N)N)C(=O)N[C@@H](Cc2c[nH]c3ccccc23)C(=O)N1 | 29 | > 1000 | 385 | 870 | > 10000 | – | – | – | – | – | – | – | – | – | > 2000 | 570 | – | – | – | – |
| CCCC[C@@H]1NC(=O)CCC(=O)NCCCC[C@@H](C(N)=O)NC(=O)[C@H](Cc2c[nH]c3ccccc23)NC(=O)[C@H](CCCN=C(N)N)NC(=O)[C@@H](Cc2ccc3ccccc3c2)NC1=O | – | 300 | 12 | 17 | 2000 | – | – | – | – | – | – | > 1000 | – | – | – | – | – | – | 2 | 5.01 |
| NC(=O)[C@@H]1CCCCNC(=O)CCCC(=O)N2CCC[C@H]2C(=O)N[C@H](Cc2ccc3ccccc3c2)C(=O)N[C@@H](CCCN=C(N)N)C(=O)N[C@@H](Cc2c[nH]c3ccccc23)C(=O)N1 | – | 330 | 11 | 27 | > 10000 | – | – | – | – | – | – | – | – | – | – | 23 | – | – | – | 0.158 |
| CCCC[C@@H]1NC(=O)CCC(=O)NCCCC[C@@H](C(N)=O)NC(=O)[C@H](Cc2c[nH]c3ccccc23)NC(=O)[C@H](CCCN=C(N)N)NC(=O)[C@@H](Cc2ccccc2)NC1=O | – | 930 | 84 | 520 | > 10000 | – | – | – | – | – | – | – | – | – | – | > 1000 | – | – | – | – |
